Converted amounts (≈) assume the structure as drawn.
Tests used:
[1] = Dissociation constant, basic pKa of compound by pH metric method; assay type: physicochemical
Outline: (§1)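 Potentiometric (pH-metric) titration on an automated titrator, Gold Standard pH metric assay, run in triplicate.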

Pseudomonas aeruginosa [2] = assay: Antibacterial activity against Pseudomonas aeruginosa PAO1 after 24 hrs by broth microdilution method; assay type: functional; details: PAO1, 24 h
Outline: (§2)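 Broth microdilution per CLSI. Bacterial suspension adjusted to 1×10^6 CFU/mL in cation-adjusted Mueller–Hinton broth and mixed 1:1 with 2-fold serial compound dilutions. Final DMSO 2.5% v/v. Plates incubated at 35 °C with shaking at 140 rpm for 24 h.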

Escherichia coli [3] = assay: Antibacterial activity against Escherichia coli after 24 hrs by broth microdilution method; assay type: functional; outline: as §2
DNA gyrase subunit B = DNA gyrase subunit B (Escherichia coli, UniProt P0AES6); assay: Inhibition of Escherichia coli GyrB (1 to 220 residues) expressed in Escherichia coli BL21(DE3)
[4] = Dissociation constant, acidic pKa of compound by pH metric method; assay type: physicochemical; outline: as §1
Pseudomonas aeruginosa [5] = assay: Antibacterial activity against Pseudomonas aeruginosa harboring MexABCDXY deletion mutant after 24 hrs by broth microdilution method; assay type: functional
Outline: (§3)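 Broth microdilution per CLSI. Bacterial suspensions adjusted to 1×10^6 CFU/mL in cation-adjusted Mueller–Hinton broth, mixed 1:1 with 2-fold serial compound dilutions (final DMSO 2.5% v/v). Incubation 35 °C, 140 rpm, 24 h.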

[6] = molecular target: DNA topoisomerase 4 subunit B (Escherichia coli K-12, UniProt P20083); assay: Inhibition of Escherichia coli ParE
Escherichia coli [7] = assay: Antibacterial activity against tolC deficient Escherichia coli after 24 hrs by broth microdilution method; assay type: functional
Outline: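 Broth microdilution per CLSI guidelines. Inoculum adjusted to 1×10^6 CFU/mL in cation-adjusted Mueller–Hinton broth, added 1:1 to 2-fold serial compound dilutions; final DMSO 2.5% v/v. Plates incubated 35 °C, 140 rpm, 24 h.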

[8] = Dissociation constant, pKa of compound by pH metric method; assay type: physicochemical; outline: as §1
[9] = Growth inhibition of human A549 cells; assay type: cell-based
Acinetobacter baumannii [10] = assay: Antibacterial activity against Acinetobacter baumannii ARC2779 after 24 hrs by broth microdilution method; assay type: functional; details: ARC2779, 24 h; outline: as §2
Acinetobacter baumannii [11] = assay: Antibacterial activity against Acinetobacter baumannii ARC3513 after 24 hrs by broth microdilution method; assay type: functional; details: ARC3513, 24 h; outline: as §2
Pseudomonas aeruginosa [12] = assay: Antibacterial activity against Pseudomonas aeruginosa ARC3606 after 24 hrs by broth microdilution method; assay type: functional; details: ARC3606, 24 h; outline: as §2
Acinetobacter baumannii [13] = assay: Antibacterial activity against Acinetobacter baumannii ARC3485 after 24 hrs by broth microdilution method; assay type: functional; details: ARC3485, 24 h; outline: as §2
Acinetobacter baumannii [14] = assay: Antibacterial activity against Acinetobacter baumannii ARC3515 after 24 hrs by broth microdilution method; assay type: functional; details: ARC3515, 24 h; outline: as §2
Pseudomonas aeruginosa [15] = assay: Antibacterial activity against Pseudomonas aeruginosa ARC3612 after 24 hrs by broth microdilution method; assay type: functional; details: ARC3612, 24 h; outline: as §2
Pseudomonas aeruginosa [16] = assay: Antibacterial activity against Pseudomonas aeruginosa ARC3611 after 24 hrs by broth microdilution method; assay type: functional; details: ARC3611, 24 h; outline: as §2
Pseudomonas aeruginosa [17] = assay: Antibacterial activity against Pseudomonas aeruginosa ARC4060 after 24 hrs by broth microdilution method; assay type: functional; details: ARC4060, 24 h; outline: as §2
Acinetobacter baumannii [18] = assay: Antibacterial activity against Acinetobacter baumannii ARC3882 after 24 hrs by broth microdilution method; assay type: functional; details: ARC3882, 24 h; outline: as §2
Pseudomonas aeruginosa [19] = assay: Antibacterial activity against Pseudomonas aeruginosa ARC3729 after 24 hrs by broth microdilution method; assay type: functional; details: ARC3729, 24 h; outline: as §2
Pseudomonas aeruginosa [20] = assay: Antibacterial activity against Pseudomonas aeruginosa ARC3505 after 24 hrs by broth microdilution method; assay type: functional; details: ARC3505, 24 h; outline: as §2
Pseudomonas aeruginosa [21] = assay: Antibacterial activity against Pseudomonas aeruginosa ARC3504 after 24 hrs by broth microdilution method; assay type: functional; details: ARC3504, 24 h; outline: as §2
Pseudomonas aeruginosa [22] = assay: Antibacterial activity against Pseudomonas aeruginosa ARC003 after 24 hrs by broth microdilution method; assay type: functional; details: ARC003, 24 h; outline: as §2
Acinetobacter baumannii [23] = assay: Antibacterial activity against Acinetobacter baumannii ARC3659 after 24 hrs by broth microdilution method; assay type: functional; details: ARC3659, 24 h; outline: as §2
Pseudomonas aeruginosa [24] = assay: Antibacterial activity against Pseudomonas aeruginosa ARC3509 after 24 hrs by broth microdilution method; assay type: functional; details: ARC3509, 24 h; outline: as §2
Acinetobacter baumannii [25] = assay: Antibacterial activity against Acinetobacter baumannii ARC2782 after 24 hrs by broth microdilution method; assay type: functional; details: ARC2782, 24 h; outline: as §2
Pseudomonas aeruginosa [26] = assay: Antibacterial activity against Pseudomonas aeruginosa ARC3916 after 24 hrs by broth microdilution method; assay type: functional; details: ARC3916, 24 h; outline: as §2
Acinetobacter baumannii [27] = assay: Antibacterial activity against Acinetobacter baumannii ARC2674 after 24 hrs by broth microdilution method; assay type: functional; details: ARC2674, 24 h; outline: as §2
Acinetobacter baumannii [28] = assay: Antibacterial activity against Acinetobacter baumannii ARC3486 after 24 hrs by broth microdilution method; assay type: functional; details: ARC3486, 24 h; outline: as §2
Acinetobacter baumannii [29] = assay: Antibacterial activity against Acinetobacter baumannii ARC3657 after 24 hrs by broth microdilution method; assay type: functional; details: ARC3657, 24 h; outline: as §2
Acinetobacter baumannii [30] = assay: Antibacterial activity against Acinetobacter baumannii ARC3493 after 24 hrs by broth microdilution method; assay type: functional; details: ARC3493, 24 h; outline: as §2
Acinetobacter baumannii [31] = assay: Antibacterial activity against Acinetobacter baumannii ARC3658 after 24 hrs by broth microdilution method; assay type: functional; details: ARC3658, 24 h; outline: as §2
Acinetobacter baumannii [32] = assay: Antibacterial activity against Acinetobacter baumannii ARC2728 after 24 hrs by broth microdilution method; assay type: functional; details: ARC2728, 24 h; outline: as §2
Pseudomonas aeruginosa [33] = assay: Antibacterial activity against Pseudomonas aeruginosa ARC3607 after 24 hrs by broth microdilution method; assay type: functional; details: ARC3607, 24 h; outline: as §2
Pseudomonas aeruginosa [34] = assay: Antibacterial activity against Pseudomonas aeruginosa ARC3506 after 24 hrs by broth microdilution method; assay type: functional; details: ARC3506, 24 h; outline: as §2
Acinetobacter baumannii [35] = assay: Antibacterial activity against Acinetobacter baumannii ARC3489 after 24 hrs by broth microdilution method; assay type: functional; details: ARC3489, 24 h; outline: as §2
Acinetobacter baumannii [36] = assay: (§4) Antibacterial activity against Acinetobacter baumannii ARC3495 after 24 hrs by broth microdilution method; assay type: functional; details: ARC3495, 24 h; outline: as §2
Staphylococcus aureus [37] = assay: Antibacterial activity against Staphylococcus aureus ATCC 29213 after 24 hrs in presence of 2% human albumin by broth microdilution method; assay type: functional; details: ATCC 29213, 24 h
Acinetobacter baumannii [38] = assay: as §4; assay type: functional; details: ARC3495, 24 h; outline: as §2; remark: listed apart in the source
Enterococcus faecalis = assay: Antibacterial activity against Enterococcus faecalis ATCC 29212 after 24 hrs by broth microdilution method; assay type: functional; details: ATCC 29212, 24 h; outline: as §2
Haemophilus influenzae = assay: Antibacterial activity against Haemophilus influenzae ATCC 49247 after 24 hrs by broth microdilution method; assay type: functional; details: ATCC 49247, 24 h; outline: as §2
Klebsiella pneumoniae = assay: Antibacterial activity against Klebsiella pneumoniae ARC1865 after 24 hrs by broth microdilution method; assay type: functional; details: ARC1865, 24 h; outline: as §2
Staphylococcus aureus [39] = assay: Antibacterial activity against methicillin-resistant Staphylococcus aureus USA100 after 24 hrs by broth microdilution method; assay type: functional; details: USA100, 24 h; outline: as §3
Enterobacter cloacae = assay: Antibacterial activity against Enterobacter cloacae ARC3528 after 24 hrs by broth microdilution method; assay type: functional; details: ARC3528, 24 h; outline: as §2
Staphylococcus aureus [40] = assay: Antibacterial activity against methicillin-resistant Staphylococcus aureus FQ-R after 24 hrs by broth microdilution method; assay type: functional; outline: as §3
Streptococcus pneumoniae = assay: Antibacterial activity against Streptococcus pneumoniae ATCC 49619 after 24 hrs by broth microdilution method; assay type: functional; details: ATCC 49619, 24 h; outline: as §2
Candida albicans = assay: Antifungal activity against Candida albicans ATCC 90028 after 24 hrs by broth microdilution method; assay type: functional; details: ATCC 90028, 24 h
Staphylococcus aureus [41] = assay: Antibacterial activity against Staphylococcus aureus ATCC 29213 after 24 hrs by broth microdilution method; assay type: functional; details: ATCC 29213, 24 h; outline: as §2

DNA topoisomerase 4 subunit B, sequence (P20083 whole entry): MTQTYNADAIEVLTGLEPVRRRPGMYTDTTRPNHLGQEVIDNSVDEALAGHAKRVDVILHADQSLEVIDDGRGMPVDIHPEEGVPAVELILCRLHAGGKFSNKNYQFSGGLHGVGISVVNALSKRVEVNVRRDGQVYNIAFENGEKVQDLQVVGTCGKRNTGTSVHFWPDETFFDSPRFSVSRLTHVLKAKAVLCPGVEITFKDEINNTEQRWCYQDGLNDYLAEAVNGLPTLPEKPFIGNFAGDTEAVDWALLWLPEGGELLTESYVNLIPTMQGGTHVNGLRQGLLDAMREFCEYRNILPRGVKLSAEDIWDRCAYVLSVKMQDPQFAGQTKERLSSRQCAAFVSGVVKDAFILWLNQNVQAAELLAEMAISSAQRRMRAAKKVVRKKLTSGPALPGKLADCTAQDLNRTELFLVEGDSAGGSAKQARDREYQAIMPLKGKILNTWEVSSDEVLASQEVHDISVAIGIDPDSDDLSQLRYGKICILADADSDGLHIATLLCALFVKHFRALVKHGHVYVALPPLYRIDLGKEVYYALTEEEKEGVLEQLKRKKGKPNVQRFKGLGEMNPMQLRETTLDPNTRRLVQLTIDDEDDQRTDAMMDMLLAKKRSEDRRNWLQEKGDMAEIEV

## CCNC(=O)Nc1cc(-c2nc(C(F)(F)F)cs2)c(-c2cc(-c3nnn[nH]3)cnc2N2C3CCC2CN(C)C3)cn1
[1]
  pKa: 7.8
Pseudomonas aeruginosa [2]
  MIC: > 50 µg/mL
Escherichia coli [3]
  MIC: > 50 µg/mL
DNA gyrase subunit B
  IC50: 9 nM
[4]
  pKa: 3.6
Pseudomonas aeruginosa [5]
  MIC: > 50 µg/mL
[6]
  IC50: 4 nM
Escherichia coli [7]
  MIC: 36 µg/mL (≈ 61.5 µM)

## CCNC(=O)Nc1cc(-c2nc(C(F)(F)F)cs2)c(-c2cc3ncccc3nc2N2CCC(N)CC2)cn1
Pseudomonas aeruginosa [2]
  MIC: 67.8 µg/mL (≈ 125 µM)
Escherichia coli [3]
  MIC: 16.8 µg/mL (≈ 31 µM)
[8]
  pKa: 9.3
DNA gyrase subunit B
  IC50: 6 nM
Pseudomonas aeruginosa [5]
  MIC: 0.54 µg/mL (≈ 0.995 µM)
[6]
  IC50: 49 nM
[9]
  GI50: > 50000 nM
Escherichia coli [7]
  MIC: 0.54 µg/mL (≈ 0.995 µM)

## C[C@@H](O)[C@H]1C(=O)N2C(C(=O)O)=C(S[C@@H]3CN[C@H](C(=O)N(C)C)C3)[C@H](C)[C@H]12 [MEROPENEM]
Acinetobacter baumannii [10]
  MIC: 16 µg/mL (≈ 41.7 µM)
Acinetobacter baumannii [11]
  MIC: 32 µg/mL (≈ 83.4 µM)
Pseudomonas aeruginosa [12]
  MIC: 4 µg/mL (≈ 10.4 µM)
Acinetobacter baumannii [13]
  MIC: 32 µg/mL (≈ 83.4 µM)
Acinetobacter baumannii [14]
  MIC: 4 µg/mL (≈ 10.4 µM)
Pseudomonas aeruginosa [15]
  MIC: 32 µg/mL (≈ 83.4 µM)
Pseudomonas aeruginosa [16]
  MIC: 4 µg/mL (≈ 10.4 µM)
Pseudomonas aeruginosa [17]
  MIC: 16 µg/mL (≈ 41.7 µM)
Acinetobacter baumannii [18]
  MIC: > 64 µg/mL
Pseudomonas aeruginosa [19]
  MIC: 32 µg/mL (≈ 83.4 µM)
Pseudomonas aeruginosa [20]
  MIC: 2 µg/mL (≈ 5.22 µM)
Pseudomonas aeruginosa [21]
  MIC: 4 µg/mL (≈ 10.4 µM)
Pseudomonas aeruginosa [22]
  MIC: 0.25 µg/mL (≈ 0.652 µM)
Acinetobacter baumannii [23]
  MIC: 16 µg/mL (≈ 41.7 µM)
Pseudomonas aeruginosa [24]
  MIC: 16 µg/mL (≈ 41.7 µM)
Acinetobacter baumannii [25]
  MIC: 16 µg/mL (≈ 41.7 µM)
Pseudomonas aeruginosa [26]
  MIC: 32 µg/mL (≈ 83.4 µM)
Acinetobacter baumannii [27]
  MIC: 16 µg/mL (≈ 41.7 µM)
Acinetobacter baumannii [28]
  MIC: > 64 µg/mL
Acinetobacter baumannii [29]
  MIC: 1 µg/mL (≈ 2.61 µM)
Acinetobacter baumannii [30]
  MIC: > 64 µg/mL
Acinetobacter baumannii [31]
  MIC: 32 µg/mL (≈ 83.4 µM)
Acinetobacter baumannii [32]
  MIC: 0.25 µg/mL (≈ 0.652 µM)
Pseudomonas aeruginosa [33]
  MIC: 8 µg/mL (≈ 20.9 µM)
Pseudomonas aeruginosa [34]
  MIC: 8 µg/mL (≈ 20.9 µM)
Acinetobacter baumannii [35]
  MIC: 4 µg/mL (≈ 10.4 µM)
Acinetobacter baumannii [36]
  MIC: > 64 µg/mL

## CC(C)(O/N=C(\C(=O)N[C@@H]1C(=O)N2C(C(=O)[O-])=C(C[n+]3ccccc3)CS[C@H]12)c1csc(N)n1)C(=O)O [CEFTAZIDIME]
Staphylococcus aureus [37]
  MIC: 16 µg/mL
Acinetobacter baumannii [38]
  MIC: > 32 µg/mL
Enterococcus faecalis
  MIC: > 32 µg/mL
Haemophilus influenzae
  MIC: 0.25 µg/mL (≈ 0.457 µM)
Klebsiella pneumoniae
  MIC: 0.25 µg/mL (≈ 0.457 µM)
Staphylococcus aureus [39]
  MIC: > 32 µg/mL
Enterobacter cloacae
  MIC: > 32 µg/mL
Staphylococcus aureus [40]
  MIC: > 32 µg/mL
Streptococcus pneumoniae
  MIC: 0.5 µg/mL (≈ 0.915 µM)
Candida albicans
  MIC: > 32 µg/mL
Staphylococcus aureus [41]
  MIC: 16 µg/mL (≈ 29.3 µM)

— ChEMBL document CHEMBL4270612, “Discovery of dual GyrB/ParE inhibitors active against Gram-negative bacteria” (Eur J Med Chem, 2018)
